Measurements taken from ChEMBL document CHEMBL1255214, “Structure-based design of imidazo[1,2-a]pyrazine derivatives as selective inhibitors of Aurora-A kinase in cells” (Bioorg Med Chem Lett, 2010).

Key:
[1] = target: T1, Aurora kinase A (Homo sapiens) (UniProt O14965); assay: Inhibition of human aurora A at 10 uM
T1 sequence (whole entry): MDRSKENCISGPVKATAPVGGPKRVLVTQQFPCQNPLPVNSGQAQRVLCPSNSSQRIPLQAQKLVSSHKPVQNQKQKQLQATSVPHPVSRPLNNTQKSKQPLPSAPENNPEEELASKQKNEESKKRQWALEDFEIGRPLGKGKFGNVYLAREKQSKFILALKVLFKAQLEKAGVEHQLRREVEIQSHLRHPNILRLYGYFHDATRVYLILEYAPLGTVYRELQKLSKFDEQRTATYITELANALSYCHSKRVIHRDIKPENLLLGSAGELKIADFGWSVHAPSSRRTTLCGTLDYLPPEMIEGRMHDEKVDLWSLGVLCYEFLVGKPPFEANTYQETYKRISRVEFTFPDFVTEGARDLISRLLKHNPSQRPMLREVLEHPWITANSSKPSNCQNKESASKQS
Method in brief: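 Recombinant human Aurora-A kinase, tested at a single concentration; percent inhibition reported as mean of samples run in triplicate.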

[2] = target: T2, Aurora kinase A (Homo sapiens, UniProt O14965); assay: Inhibition of human aurora A
T2 sequence (O14965 whole entry): T1 sequence (whole entry)
Method in brief: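 Recombinant human Aurora-A kinase; IC50 measured by either a Flashplate or a Filterplate assay. Values are means of two independent determinations, or mean (SD) where n >2; some are means of samples run in triplicate.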

[3] = species on record: Homo sapiens; assay: Selectivity ratio of IC50 for human aurora B to IC50 for human aurora A
[4] = system: HeLa; assay: Growth inhibition of human HeLa cells; type: functional
Method in brief: (§1)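 MTT read-out of cell growth, with GI50 taken from the resulting data.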

[5] = system: HCT-116; assay: Growth inhibition of human HCT116 cells; type: functional; method in brief: as §1
[6] = target: T3, Aurora kinase C (Homo sapiens, UniProt Q9UQB9); assay: Inhibition of human aurora C
T3 sequence (Q9UQB9 whole entry): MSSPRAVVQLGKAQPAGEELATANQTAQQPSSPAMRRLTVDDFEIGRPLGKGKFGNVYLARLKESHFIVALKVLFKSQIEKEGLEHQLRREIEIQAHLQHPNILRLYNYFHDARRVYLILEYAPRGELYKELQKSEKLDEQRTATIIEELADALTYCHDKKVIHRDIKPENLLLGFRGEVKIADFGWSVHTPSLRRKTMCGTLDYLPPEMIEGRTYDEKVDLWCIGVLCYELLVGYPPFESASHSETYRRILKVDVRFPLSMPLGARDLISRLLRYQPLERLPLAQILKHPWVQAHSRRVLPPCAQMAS
Method in brief: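 Recombinant human Aurora-C kinase; IC50 measured by Filterplate assay.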

[7] = target: Aurora kinase B (Homo sapiens, UniProt Q96GD4); assay: Inhibition of human aurora B
Sequence of Aurora kinase B (Q96GD4 whole entry): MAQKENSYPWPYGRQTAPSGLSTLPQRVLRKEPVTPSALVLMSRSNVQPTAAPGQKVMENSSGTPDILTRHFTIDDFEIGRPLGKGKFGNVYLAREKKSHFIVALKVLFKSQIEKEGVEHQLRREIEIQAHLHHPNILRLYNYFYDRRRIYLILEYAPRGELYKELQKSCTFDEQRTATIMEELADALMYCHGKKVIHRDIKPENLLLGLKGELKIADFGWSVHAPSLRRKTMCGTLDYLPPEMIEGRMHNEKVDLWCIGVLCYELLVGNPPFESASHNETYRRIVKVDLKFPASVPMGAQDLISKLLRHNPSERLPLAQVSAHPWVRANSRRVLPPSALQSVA

SMILES	inhibition [1]	IC50 [2]	other results
COc1ccc(Nc2nc(-c3cccc(NC(=O)COc4ccccc4)c3)cn3ccnc23)cc1	22%		
COc1ccc(Nc2nc(-c3cnn(Cc4ccccc4)c3)cn3ccnc23)cc1	38%		
COc1ccc(Nc2nc(-c3cccnc3)cn3ccnc23)cc1		2.9 µM	
O=C(O)c1ccc(Nc2ncc3c(n2)-c2ccc(Cl)cc2C(c2c(F)cccc2F)=NC3)cc1			Ratio IC50 [3]: 90
Clc1cnc2c(Nc3ccc(N4CCOCC4)cc3)nc(-c3cccnc3)cn12			GI50 [4]: 28 µM; GI50 [5]: 3.9 µM; IC50 [6]: 1.95 µM
COc1ccc(Nc2nc(-c3ccc(F)nc3)cn3ccnc23)cc1	32%		
COc1ccc(Nc2nc(-c3ccn(C)n3)cn3ccnc23)cc1		9.7 µM	
COc1ccc(Nc2nc(-c3cccc(Cl)c3)cn3ccnc23)cc1	46%		
CN(c1ccccc1)c1nc(-c2cccnc2)cn2ccnc12	27%		
c1cncc(-c2cn3ccnc3c(NCc3ccc4c(c3)OCCO4)n2)c1	35%		
Brc1cnc2c(Nc3ccc(N4CCOCC4)cc3)nc(-c3cccnc3)cn12		0.152 µM	GI50 [4]: 13.4 µM; GI50 [5]: 2.3 µM
OC1CCC(Nc2nc(-c3cccnc3)cn3ccnc23)CC1 (configuration not stated)	32%		
c1cncc(-c2cn3ccnc3c(NCc3ccc(N4CCOCC4)cc3)n2)c1	41%		
COc1ccc(Nc2nc(-c3cccc(NS(=O)(=O)c4ccc(OC)cc4)c3)cn3ccnc23)cc1		6.7 µM	
CC(=O)Nc1ccc(Nc2nc(-c3cccnc3)cn3ccnc23)cc1		2.5 µM	
COc1ccc(NC(=O)Nc2cccc(-c3cn4ccnc4c(Nc4ccc(OC)cc4)n3)c2)cc1		7.9 µM	
c1ccc(Nc2nc(-c3cccnc3)cn3ccnc23)cc1		6.7 µM	
O=C(Nc1ccc(Nc2nc(-c3cccnc3)cn3ccnc23)cc1)c1ccccc1		3.75 µM	
COCC(=O)Nc1cccc(-c2cn3ccnc3c(Nc3ccc(OC)cc3)n2)c1		7.31 µM	
c1cncc(-c2cn3c(-c4cccnc4)cnc3c(Nc3ccc(N4CCOCC4)cc3)n2)c1		4.2 µM	
COc1ccc(Nc2nc(-c3ccc(Cl)nc3)cn3ccnc23)cc1	28%		
COc1ccc(Nc2nc(-c3cccc(NC(=O)Nc4ccccc4)c3)cn3ccnc23)cc1		7.2 µM	
Cc1cnc2c(Nc3ccc(N4CCOCC4)cc3)nc(-c3cccnc3)cn12		0.208 µM	GI50 [4]: 6.5 µM; GI50 [5]: 7.2 µM
c1cncc(-c2cn3ccnc3c(Nc3ccc(N4CCOCC4)cc3)n2)c1		2.12 µM	
Clc1ccc(Nc2nc(-c3cccnc3)cn3ccnc23)cc1		5.5 µM	
COc1ccc(Nc2nc(-c3cccc(N)c3)cn3ccnc23)cc1		5.48 µM	
CS(=O)(=O)NCc1cccc(-c2cn3c(Cl)cnc3c(Nc3ccc(N4CCOCC4)cc3)n2)c1			IC50 [7]: 10.5 µM; Ratio IC50 [3]: 70
c1cncc(-c2cn3ccnc3c(NCCN3CCOCC3)n2)c1	33%		
COc1ccc(Nc2nc(-c3ccc(OC)nc3)cn3ccnc23)cc1	30%		
COc1ccc(Nc2nc(-c3cccc(NS(=O)(=O)c4cccnc4)c3)cn3ccnc23)cc1		4.5 µM	
